Experimental data from ChEMBL document CHEMBL2413065, “Design and synthesis of bicyclic heterocycles as potent γ-secretase modulators” (Bioorg Med Chem Lett, 2013).
Calls of active or inactive are those of the source. The rule behind the calls is not given here.

Legend:
[1] = Ratio of drug level in brain to plasma in mouse at 30 mg/kg, po after 4 hrs; format: ADME, organism-based; set-up: dose 30 mg/kg, route oral; details: read-out: BPR
Method in brief: (§1)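 Mice received 30 mg/kg orally. Plasma and brain were sampled at 4 h and analysed for compound by a qualified research LC-MS/MS method. The brain/plasma ratio was calculated from the two concentrations.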

[2] = biological target: Voltage-gated inwardly rectifying potassium channel KCNH2 (Homo sapiens, UniProt Q12809); test: Binding affinity to human ERG
Cytochrome P450 2D6 = Cytochrome P450 2D6 (Homo sapiens, UniProt P10635); test: Inhibition of CYP2D6 (unknown origin)
[3] = Drug level in mouse brain at 30 mg/kg, po after 4 hrs; format: ADME, organism-based; set-up: dose 30 mg/kg, route oral; details: read-out: Drug uptake; method in brief: as §1
Cytochrome P450 1A2 = biological target: T1, Cytochrome P450 1A2 (Homo sapiens, UniProt P05177); test: Inhibition of CYP1A2 (unknown origin)
T1 sequence (P05177 whole entry): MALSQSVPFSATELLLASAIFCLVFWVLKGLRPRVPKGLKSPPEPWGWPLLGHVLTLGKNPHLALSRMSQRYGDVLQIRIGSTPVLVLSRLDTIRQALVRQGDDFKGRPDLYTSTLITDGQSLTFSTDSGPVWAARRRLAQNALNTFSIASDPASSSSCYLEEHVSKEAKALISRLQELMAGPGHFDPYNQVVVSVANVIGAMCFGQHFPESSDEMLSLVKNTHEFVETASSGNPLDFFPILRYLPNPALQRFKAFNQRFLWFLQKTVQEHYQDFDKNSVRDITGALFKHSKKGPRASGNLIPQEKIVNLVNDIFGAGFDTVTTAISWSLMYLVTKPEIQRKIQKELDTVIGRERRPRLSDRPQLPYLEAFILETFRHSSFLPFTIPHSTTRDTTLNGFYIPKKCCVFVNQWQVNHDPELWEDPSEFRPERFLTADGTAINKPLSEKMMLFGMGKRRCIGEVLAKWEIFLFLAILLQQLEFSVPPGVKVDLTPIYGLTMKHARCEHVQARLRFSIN

[4] = Plasma concentration in mouse at 30 mg/kg, po after 4 hrs; format: ADME, organism-based; set-up: dose 30 mg/kg, route oral; method in brief: as §1
Cytochrome P450 2C9 = Cytochrome P450 2C9 (Homo sapiens, UniProt P11712); test: Inhibition of CYP2C9 (unknown origin)
Mus musculus [5] = test: Antialzheimer activity in mouse assessed as reduction of amyloid beta-42 level at 30 mg/kg, po after 4 hrs by ELISA; format: functional
Method in brief: (§2)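 Mice dosed orally at 30 mg/kg, n = 6. Brain Aβ peptides were measured by ELISA 4 h after dosing. Values are given as % change versus untreated animals.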

Mus musculus [6] = test: Effect in mouse assessed as increase of amyloid beta 38 level at 30 mg/kg, po after 4 hrs by ELISA
hERG (KCNH2) = hERG (KCNH2) (Homo sapiens, UniProt Q12809); test: Inhibition of human ERG at 3 uM by Patch-Xpress assay
Cytochrome P450 2C19 = Cytochrome P450 2C19 (Homo sapiens, UniProt P33261); test: Inhibition of CYP2C19 (unknown origin)
[7] = Drug metabolism in mouse liver microsomes at 1 uM after 15 mins; format: ADME, Microsome; details: read-out: Drug metabolism
Method in brief: (§3)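 Compound at 1 μM was incubated with human or mouse liver microsomes for 15 min. The value is the % of compound metabolized.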

Cytochrome P450 3A4 = Cytochrome P450 3A4 (Homo sapiens, UniProt P08684); test: Inhibition of CYP3A4 (unknown origin)
Gamma-secretase [8] = test: Modulation of gamma-secretase (unknown origin) assessed as reduction of amyloid beta 42 level; format: protein-complex assay, Homo sapiens
[9] = Drug metabolism in human liver microsomes at 1 uM after 15 mins; format: ADME, Microsome; details: read-out: Drug metabolism; method in brief: as §3
[10] = Fraction unbound in human plasma; format: ADME, cell-free
Method in brief: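 Unbound fraction in human plasma, determined as binding to human plasma proteins.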

Mus musculus [11] = test: Antialzheimer activity in mouse assessed as reduction of total amyloid beta level at 30 mg/kg, po after 4 hrs by ELISA; format: functional; method in brief: as §2
[12] = Fraction unbound in rat brain; format: ADME, tissue-based
Method in brief: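 Unbound fraction in rat brain tissue, expressed as %.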

[13] = Plasma concentration in dog at 20 mg/kg, po after 8 hrs; format: ADME, organism-based, Canis lupus familiaris; set-up: dose 20 mg/kg, route oral
Method in brief: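 Dogs received 20 mg/kg orally. Plasma compound concentration was measured at 8 h and reported in ng/mL and μM.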

Canis familiaris [14] = test: Antialzheimer activity in dog assessed as reduction of amyloid beta 42 level in cerebrospinal fluid at 20 mg/kg, po after 8 hrs by ELISA; format: functional; details: Canis lupus familiaris
Method in brief: (§4)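 Dogs received 20 mg/kg orally. CSF Aβ42 and Aβ38 were measured 8 h after dosing and expressed as % change.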

Canis familiaris [15] = test: Antialzheimer activity in dog assessed as increase of amyloid beta 38 level in cerebrospinal fluid at 20 mg/kg, po after 8 hrs by ELISA; format: functional, Canis lupus familiaris; method in brief: as §4
Canis familiaris [16] = test: Hepatotoxicity in dog assessed as effect on bilirubin and alanine transaminase level at 20 mg/kg, po; format: toxicity, organism-based, Canis lupus familiaris; set-up: dose 20 mg/kg, route oral; details: in vivo
Gamma-secretase [17] = test: Modulation of gamma-secretase (unknown origin); format: protein-complex assay, Homo sapiens

Sequence of Cytochrome P450 2C9 (P11712 whole entry): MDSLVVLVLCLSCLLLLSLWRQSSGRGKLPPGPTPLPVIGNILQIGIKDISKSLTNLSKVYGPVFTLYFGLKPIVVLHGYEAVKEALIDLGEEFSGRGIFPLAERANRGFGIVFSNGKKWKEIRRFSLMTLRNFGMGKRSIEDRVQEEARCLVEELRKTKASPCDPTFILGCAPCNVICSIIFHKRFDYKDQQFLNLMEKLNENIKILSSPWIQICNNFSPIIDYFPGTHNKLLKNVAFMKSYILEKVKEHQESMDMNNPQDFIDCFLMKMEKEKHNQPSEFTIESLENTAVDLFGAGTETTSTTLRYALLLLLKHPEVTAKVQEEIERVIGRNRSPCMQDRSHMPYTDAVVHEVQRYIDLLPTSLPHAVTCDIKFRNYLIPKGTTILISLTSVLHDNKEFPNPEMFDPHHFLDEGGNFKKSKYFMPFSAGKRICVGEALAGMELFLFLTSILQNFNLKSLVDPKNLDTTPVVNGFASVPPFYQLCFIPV
Sequence of Voltage-gated inwardly rectifying potassium channel KCNH2 (Q12809 whole entry): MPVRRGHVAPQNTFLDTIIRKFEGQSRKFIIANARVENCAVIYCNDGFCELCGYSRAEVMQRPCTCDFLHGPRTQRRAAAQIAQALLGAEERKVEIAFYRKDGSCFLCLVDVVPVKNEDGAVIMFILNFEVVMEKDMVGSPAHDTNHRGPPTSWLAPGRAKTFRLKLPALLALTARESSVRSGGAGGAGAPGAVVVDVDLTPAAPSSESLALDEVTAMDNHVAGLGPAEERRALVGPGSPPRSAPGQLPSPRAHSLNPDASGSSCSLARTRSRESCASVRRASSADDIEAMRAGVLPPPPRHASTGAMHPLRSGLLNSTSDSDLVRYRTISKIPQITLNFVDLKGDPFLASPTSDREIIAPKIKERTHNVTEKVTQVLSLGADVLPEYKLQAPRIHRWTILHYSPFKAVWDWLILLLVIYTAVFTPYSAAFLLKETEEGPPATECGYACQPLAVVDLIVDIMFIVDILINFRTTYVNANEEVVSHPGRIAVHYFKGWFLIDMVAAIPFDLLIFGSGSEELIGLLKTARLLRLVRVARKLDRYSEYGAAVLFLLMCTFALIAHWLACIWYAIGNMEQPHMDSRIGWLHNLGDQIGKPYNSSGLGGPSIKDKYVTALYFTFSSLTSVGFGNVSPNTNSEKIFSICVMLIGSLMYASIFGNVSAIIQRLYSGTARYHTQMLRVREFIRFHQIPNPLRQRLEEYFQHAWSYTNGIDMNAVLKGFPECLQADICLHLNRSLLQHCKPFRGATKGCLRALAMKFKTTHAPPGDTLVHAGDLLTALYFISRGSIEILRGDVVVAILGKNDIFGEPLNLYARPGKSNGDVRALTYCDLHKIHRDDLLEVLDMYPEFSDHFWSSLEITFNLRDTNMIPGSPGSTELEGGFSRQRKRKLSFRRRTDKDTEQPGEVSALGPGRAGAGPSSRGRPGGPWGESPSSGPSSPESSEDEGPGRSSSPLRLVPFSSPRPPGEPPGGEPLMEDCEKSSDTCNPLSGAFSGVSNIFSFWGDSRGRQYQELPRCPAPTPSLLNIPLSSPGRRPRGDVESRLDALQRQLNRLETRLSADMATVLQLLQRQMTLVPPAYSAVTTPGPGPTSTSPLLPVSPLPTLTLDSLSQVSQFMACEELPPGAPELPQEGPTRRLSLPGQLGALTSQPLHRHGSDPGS
Sequence of hERG (KCNH2) (Q12809 whole entry): as above
Sequence of Cytochrome P450 3A4 (P08684 whole entry): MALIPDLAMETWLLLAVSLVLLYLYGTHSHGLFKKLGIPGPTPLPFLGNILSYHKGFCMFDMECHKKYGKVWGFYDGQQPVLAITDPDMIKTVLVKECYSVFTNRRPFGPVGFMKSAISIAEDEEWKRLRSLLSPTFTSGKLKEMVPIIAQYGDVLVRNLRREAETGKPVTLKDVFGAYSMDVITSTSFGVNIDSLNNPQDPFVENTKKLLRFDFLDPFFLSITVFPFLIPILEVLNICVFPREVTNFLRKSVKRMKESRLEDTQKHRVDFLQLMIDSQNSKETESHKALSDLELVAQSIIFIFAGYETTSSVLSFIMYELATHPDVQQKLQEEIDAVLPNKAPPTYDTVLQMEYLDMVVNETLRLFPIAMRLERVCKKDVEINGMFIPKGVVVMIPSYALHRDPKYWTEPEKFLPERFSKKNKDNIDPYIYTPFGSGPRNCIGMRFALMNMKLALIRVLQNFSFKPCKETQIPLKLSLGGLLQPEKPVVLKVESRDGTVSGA
Sequence of Cytochrome P450 2D6 (P10635 whole entry): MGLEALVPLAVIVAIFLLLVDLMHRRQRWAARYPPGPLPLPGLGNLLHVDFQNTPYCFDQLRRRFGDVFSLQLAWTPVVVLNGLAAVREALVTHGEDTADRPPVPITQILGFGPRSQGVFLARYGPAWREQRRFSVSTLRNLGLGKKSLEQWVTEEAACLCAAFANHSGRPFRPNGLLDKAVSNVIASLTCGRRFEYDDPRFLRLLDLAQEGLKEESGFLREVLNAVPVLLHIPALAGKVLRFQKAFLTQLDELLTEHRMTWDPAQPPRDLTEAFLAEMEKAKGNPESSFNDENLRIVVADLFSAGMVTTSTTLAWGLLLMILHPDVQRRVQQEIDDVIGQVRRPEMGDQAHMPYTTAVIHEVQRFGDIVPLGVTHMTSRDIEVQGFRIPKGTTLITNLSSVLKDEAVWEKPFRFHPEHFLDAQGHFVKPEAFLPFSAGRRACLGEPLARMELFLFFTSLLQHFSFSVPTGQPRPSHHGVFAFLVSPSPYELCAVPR
Sequence of Cytochrome P450 2C19 (P33261 whole entry): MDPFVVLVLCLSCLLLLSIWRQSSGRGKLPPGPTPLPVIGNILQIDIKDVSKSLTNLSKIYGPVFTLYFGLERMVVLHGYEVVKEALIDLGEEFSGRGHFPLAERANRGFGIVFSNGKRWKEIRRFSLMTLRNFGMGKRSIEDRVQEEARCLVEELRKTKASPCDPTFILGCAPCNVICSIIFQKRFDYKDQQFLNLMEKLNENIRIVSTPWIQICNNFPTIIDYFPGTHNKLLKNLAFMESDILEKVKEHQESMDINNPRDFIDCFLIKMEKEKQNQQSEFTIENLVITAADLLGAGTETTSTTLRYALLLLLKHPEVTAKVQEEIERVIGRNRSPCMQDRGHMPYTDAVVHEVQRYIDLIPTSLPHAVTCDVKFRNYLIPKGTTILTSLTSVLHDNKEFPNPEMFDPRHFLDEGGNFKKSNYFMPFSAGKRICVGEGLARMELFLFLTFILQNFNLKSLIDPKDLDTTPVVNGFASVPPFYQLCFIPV

Structure (SMILES): COc1cc(-c2nc3n(n2)CCO[C@H]3c2ccccc2C(F)(F)F)ccc1-n1cnc(C)c1
- Kp at 4 h [1]: 0.93
- IC50 [2]: > 10 µM
- IC50 (Cytochrome P450 2D6): > 10 µM
- concentration at 4 h [3]: 3.36 µM
- IC50 (Cytochrome P450 1A2): > 10 µM
- concentration at 4 h [4]: 3.6 µM
- IC50 (Cytochrome P450 2C9): 8.43 µM
- inhibition in vivo at 30 mg/kg (Mus musculus [5]): 22%
- Increase % at 30 mg/kg (Mus musculus [6]): 17%
- inhibition at 3 µM (hERG (KCNH2)): 12%
- IC50 (Cytochrome P450 2C19): 1.52 µM
- metabolised at […], 1 µM [7]: 6%
- IC50 (Cytochrome P450 3A4): 1.1 µM
- IC50 (Gamma-secretase [8]): 0.071 µM
- metabolised at […], 1 µM [9]: 5%

Structure (SMILES): COc1cc(-c2nnc(-c3ccc(F)cc3)[nH]2)ccc1-n1cnc(C)c1
- IC50 (Gamma-secretase [8]): 1.29 µM

Structure (SMILES): COc1cc(-c2nc3n(n2)CCC[C@H]3c2ccc(F)cc2C)ccc1-n1cnc(C)c1
- Kp at 4 h [1]: 0.5
- IC50 [2]: 7.9 µM
- IC50 (Cytochrome P450 2D6): > 10 µM
- fraction unbound [10]: 0.027
- concentration at 4 h [3]: 4.8 µM
- IC50 (Cytochrome P450 1A2): > 10 µM
- concentration at 4 h [4]: 9.8 µM
- IC50 (Cytochrome P450 2C9): 5.66 µM
- inhibition in vivo at 30 mg/kg (Mus musculus [5]): 49%
- inhibition (Mus musculus [11]): inactive
- Increase % at 30 mg/kg (Mus musculus [6]): 59%
- inhibition at 3 µM (hERG (KCNH2)): 28%
- IC50 (Cytochrome P450 2C19): 9.24 µM
- fraction unbound [12]: 0.0092
- metabolised at […], 1 µM [7]: 9%
- IC50 (Cytochrome P450 3A4): 6.94 µM
- IC50 (Gamma-secretase [8]): 0.04 µM
- metabolised at […], 1 µM [9]: 41%

Structure (SMILES): COc1nc(-c2nc3n(n2)CCC[C@H]3c2ccccc2C(F)(F)F)ccc1-n1cnc(C)c1
- concentration at 8 h [13]: 19 µM
- Kp at 4 h [1]: 0.23
- inhibition in vivo at 20 mg/kg (Canis familiaris [14]): 50%
- IC50 (Cytochrome P450 2D6): > 10 µM
- fraction unbound [10]: 0.085
- concentration at 4 h [3]: 2.8 µM
- concentration at 4 h [4]: 12.3 µM
- IC50 (Cytochrome P450 2C9): 8.51 µM
- inhibition in vivo at 30 mg/kg (Mus musculus [5]): 62%
- Increase % at 30 mg/kg (Mus musculus [6]): 66%
- IC50 (Cytochrome P450 2C19): > 10 µM
- Activity (Canis familiaris [15]): 28%
- Activity (Canis familiaris [16]): Non-toxic
- fraction unbound [12]: 0.022
- metabolised at […], 1 µM [7]: 6%
- IC50 (Cytochrome P450 3A4): > 10 µM
- IC50 (Gamma-secretase [8]): 0.028 µM
- metabolised at […], 1 µM [9]: 10%

Structure (SMILES): COc1cc(-c2nc3n(n2)CCC[C@@H]3c2ccc(F)cc2C)ccc1-n1cnc(C)c1
- IC50 [2]: 0.794 µM
- IC50 (Gamma-secretase [8]): 0.447 µM

Structure (SMILES): COc1cc(C(=O)N[C@@H](C)c2ccc(F)cc2)ccc1-n1cnc(C)c1
- IC50 (Gamma-secretase [8]): 2.6 µM

Structure (SMILES): COc1cc(-c2nc(Cc3ccc(F)cc3)n(C)n2)ccc1-n1cnc(C)c1
- IC50 (Gamma-secretase [8]): 0.85 µM

Structure (SMILES): COc1cc(-c2nc(-c3ccc(F)cc3)nn2C)ccc1-n1cnc(C)c1
- IC50 (Gamma-secretase [8]): 5.75 µM

Structure (SMILES): COc1cc(-c2nc3n(n2)CCCC3c2ccc(F)cc2)ccc1-n1cnc(C)c1 (racemic)
- IC50 (Gamma-secretase [8]): 0.22 µM

Structure (SMILES): COc1cc(C(=O)NCc2cccc(-c3ccccc3)c2)ccc1-n1cnc(C)c1
- Kp at 4 h [1]: 0.22
- concentration at 4 h [3]: 2.7 µM
- concentration at 4 h [4]: 11.9 µM
- inhibition in vivo at 30 mg/kg (Mus musculus [5]): 12%
- inhibition in vivo at 30 mg/kg (Mus musculus [11]): 3%
- IC50 (Gamma-secretase [17]): 0.158 µM

Structure (SMILES): COc1cc(-c2nc(C)n(-c3ccc(F)cc3)n2)ccc1-n1cnc(C)c1
- IC50 (Gamma-secretase [8]): 0.77 µM

Structure (SMILES): COc1cc(-c2nc3n(n2)CCC[C@H]3c2ccccc2C(F)(F)F)ccc1-n1cnc(C)c1
- Kp at 4 h [1]: 1.29
- IC50 [2]: > 10 µM
- concentration at 4 h [3]: 12.7 µM
- concentration at 4 h [4]: 9.7 µM
- inhibition in vivo at 30 mg/kg (Mus musculus [5]): 46%
- Increase % at 30 mg/kg (Mus musculus [6]): 44%
- inhibition at 3 µM (hERG (KCNH2)): 11%
- metabolised at […], 1 µM [7]: 7%
- IC50 (Gamma-secretase [8]): 0.024 µM
- metabolised at […], 1 µM [9]: 13%

Structure (SMILES): COc1cc(-c2nc3n(n2)CCCC3c2ccc(F)cc2C)ccc1-n1cnc(C)c1 (racemic)
- IC50 (Gamma-secretase [8]): 0.093 µM

Structure (SMILES): COc1cc(-c2nc(-c3ccc(F)cc3)n(C)n2)ccc1-n1cnc(C)c1
- IC50 (Gamma-secretase [8]): 0.62 µM
